Test results published in the RNAGym collection of RNA variant scans (doi:10.1038/s41586-018-0170-7).

B1: tRNA (parent)
chain: GUUCCGUUGGCGUAAUGGUAACGCGUCUCCCUCCUAAGGAGAAGACUGCGGGUUCGAGUCCCGUACGGAACG

Variants of: B1
Test: yeast fitness, log relative to wild type (ln ratio); higher = fitter; tRNA-Arg(CCU), competitive growth, 37 C, 1 M NaCl
In short: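 Fitness is the natural log of a genotype's generation count divided by that of the wild type. A combinatorial library of tRNA-Arg(CCU) variants sat on a HIS3 centromeric plasmid in BY4742 lacking the chromosomal gene, from two independent transformations. Pools grew 4 generations in SC-HIS at 30 °C, then ~6.5 generations (~26.5 h) in SC-HIS 1M NaCl at 37 °C, with three outputs per input. Generations came from OD-scaled log2 output/input frequency, inverse-variance weighted across replicates, with variants counted by 125 bp paired-end Illumina sequencing.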

Variant | yeast fitness (ln)
AUUCCAUUGGCGUAAUGGUAACGCGUUUCCCUCCUAAGGAGACGAUUGCGGGUUCGAGUCCCGUAAGGAUCG | -0.192
AUUCCAUUGGCGUAAUGGUAACGCGUUUCCCUCCUAAGGAGAAGACUGCGGGUUCGAGUCCCGUAAGGAUUG | -0.292
AUUCCAUUGGCGUAAUGGUAACGCGUUUCCCUCCUAAGGAGAAGACUGCGGGUUCGAGUCCCGUAAGGAGUG | -0.473
AUUCCAUUGGCGUAAUGGUAACGCGUUUCCCUCCUAAGGAGACGAUUGCGGGUUCGAGUCCCGUAUGGAACG | -0.131
AUUCCAUUGGCGUAAUGGUAACGCGUUUCCCUCCUAAGGAGAAGAUUGCGGGUUCGAGUCCCGUAUGGAAUG | -0.0279
AUUCCAUUGGCGUAAUGGUAACGCGUUUCCCUCCUAAGGAGAAGAUUGCGGGUUCGAGUCCCGUAUGGAUUG | -0.478
AUUCCAUUGGCGUAAUGGUAACGCGUUUCCCUCCUAAGGAGACGACUGCGGGUUCGAGUCCCGUAUGGGUUG | -0.628
AUUCCAUUGGCGUAAUGGUAACGCGUUUCCCUCCUAAGGAGACGAUUGCGGGUUCGAGUCCCGUACGGAAUG | -0.247
AUUCCAUUGGCGUAAUGGUAACGCGUUUCCCUCCUAAGGAGAAGAUUGCGGGUUCGAGUCCCGUAAGGAUUG | -0.228
AUUCCAUUGGCGUAAUGGUAACGCGUUUCCCUCCUAAGGAGAAGACUGCGGGUUCGAGUCCCGUAUGGAGUG | -0.566
AUUCCAUUGGCGUAAUGGUAACGCGUUUCCCUCCUAAGGAGAAGAUUGCGGGUUCGAGUCCCGUACGGAGUG | -0.366
AUUCCAUUGGCGUAAUGGUAACGCGUUUCCCUCCUAAGGAGAAGACUGCGGGUUCGAGUCCCGUAUGGGUCG | -0.324
AUUCCAUUGGCGUAAUGGUAACGCGUUUCCCUCCUAAGGAGAAGACUGCGGGUUCGAGUCCCGUAUGGGGCG | -0.386
AUUCCAUUGGCGUAAUGGUAACGCGUUUCCCUCCUAAGGAGAAGAUUGCGGGUUCGAGUCCCGUACGGAUCG | -0.164
AUUCCAUUGGCGUAAUGGUAACGCGUUUCCCUCCUAAGGAGAAGAUUGCGGGUUCGAGUCCCGUACGGAGCG | -0.208
AUUCCAUUGGCGUAAUGGUAACGCGUUUCCCUCCUAAGGAGACGAUUGCGGGUUCGAGUCCCGUAUGGGGUG | -0.324
AUUCCAUUGGCGUAAUGGUAACGCGUUUCCCUCCUAAGGAGAAGAUUGCGGGUUCGAGUCCCGUAUGGAUCG | -0.198
AUUCCAUUGGCGUAAUGGUAACGCGUUUCCCUCCUAAGGAGAAGAUUGCGGGUUCGAGUCCCGUAUGGAGCG | -0.236
AUUCCAUUGGCGUAAUGGUAACGCGUUUCCCUCCUAAGGAGACGAUUGCGGGUUCGAGUCCCGUAUGGAUUG | -0.413

Variant | yeast fitness (ln)
AUUCCAUUGGCGUAAUGGUAACGCGUUUCCCUCCUAAGGAGACGACUGCGGGUUCGAGUCCCGUAUGGAGUG | -0.323
AUUCCAUUGGCGUAAUGGUAACGCGUUUCCCUCCUAAGGAGAAGAUUGCGGGUUCGAGUCCCGUAAGGAGUG | -0.269
AUUCCAUUGGCGUAAUGGUAACGCGUUUCCCUCCUAAGGAGAAGAUUGCGGGUUCGAGUCCCGUAUGGGAUG | -0.132
AUUCCAUUGGCGUAAUGGUAACGCGUUUCCCUCCUAAGGAGAAGAUUGCGGGUUCGAGUCCCGUAUGGAGUG | -0.21
AUUCCAUUGGCGUAAUGGUAACGCGUUUCCCUCCUAAGGAGAAGAUUGCGGGUUCGAGUCCCGUACGGGGUG | -0.316
AUUCCAUUGGCGUAAUGGUAACGCGUUUCCCUCCUAAGGAGACGACUGCGGGUUCGAGUCCCGUAUGGAUCG | -0.304
AUUCCAUUGGCGUAAUGGUAACGCGUUUCCCUCCUAAGGAGACGACUGCGGGUUCGAGUCCCGUAUGGAGCG | -0.431
AUUCCAUUGGCGUAAUGGUAACGCGUUUCCCUCCUAAGGAGAAGACUGCGGGUUCGAGUCCCGUAAGGAUCG | -0.139
AUUCCAUUGGCGUAAUGGUAACGCGUUUCCCUCCUAAGGAGAAGAUUGCGGGUUCGAGUCCCGUAUGGGUUG | -0.436
AUUCCAUUGGCGUAAUGGUAACGCGUUUCCCUCCUAAGGAGAAGACUGCGGGUUCGAGUCCCGUAUGGGUUG | -0.387
AUUCCAUUGGCGUAAUGGUAACGCGUUUCCCUCCUAAGGAGACGACUGCGGGUUCGAGUCCCGUAUGGGGUG | -0.487
AUUCCAUUGGCGUAAUGGUAACGCGUUUCCCUCCUAAGGAGAAGACUGCGGGUUCGAGUCCCGUAUGGGAUG | -0.321
AUUCCAUUGGCGUAAUGGUAACGCGUUUCCCUCCUAAGGAGAAGAUUGCGGGUUCGAGUCCCGUAUGGGGCG | -0.338
AUUCCAUUGGCGUAAUGGUAACGCGUUUCCCUCCUAAGGAGAAGAUUGCGGGUUCGAGUCCCGUAUGGGUCG | -0.468
AUUCCAUUGGCGUAAUGGUAACGCGUUUCCCUCCUAAGGAGAAGACUGCGGGUUCGAGUCCCGUACGGGGUG | -0.344
AUUCCAUUGGCGUAAUGGUAACGCGUUUCCCUCCUAAGGAGAAGACUGCGGGUUCGAGUCCCGUAAGGAAUG | -0.224
AUUCCAUUGGCGUAAUGGUAACGCGUUUCCCUCCUAAGGAGAAGACUGCGGGUUCGAGUCCCGUAAGGGGUG | -0.392
AUUCCAUUGGCGUAAUGGUAACGCGUUUCCCUCCUAAGGAGAAGAUUGCGGGUUCGAGUCCCGUAAGGAGCG | -0.285
